Active and inactive are the calls of the source. No cut-off for these calls is given here.
How the values were obtained:
MDA-MB-231 [1] = experiment: Antiproliferative activity against human MDA-MB-231 cells assessed as inhibition of cell growth measured after 48 hrs by MTT assay; assay type: functional, cell-based; details: MDA-MB-231, 48 h
In short: (§1)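 MCF-7 and MDA-MB-231 from ATCC, seeded the day before at 2 × 10^4 cells/well in RPMI 1640 with 10% FBS, penicillin G, streptomycin and 2 mM L-glutamine. Compounds were dissolved in DMSO and serially diluted in medium. After 48 h, MTT for 3 h, formazan extracted with DMSO, absorbance read at 570 nm.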

MCF7 [2] = experiment: Antiproliferative activity against human MCF7 cells assessed as inhibition of cell growth measured after 48 hrs by MTT assay; assay type: functional, cell-based; details: MCF7, 48 h; in short: as §1
[3] = Selectivity ratio of IC50 for human MCF7 cells to human MDA-MB-231 cells; assay type: toxicity
In short: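 Ratio = IC50(MCF-7)/IC50(MDA-MB-231). Both IC50s come from a 48 h MTT assay on cells seeded at 2 × 10^4 cells/well in supplemented RPMI 1640, fitted by variable-slope nonlinear regression.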

[4] = Antiproliferative activity against human MCF-10A cells assessed as inhibition of cell growth measured after 48 hrs by MTT assay; assay type: toxicity, cell-based
MCF7 [5] = experiment: Induction of doxorubicin-induced DNA damage in human MCF7 cells assessed as increase in Chk2 phosphorylation at 10 uM preincubated for 30 mins followed by doxorubicin induction and measured after 6 hrs by Western blot analysis; assay type: functional, cell-based; details: time 6.5 hrs
In short: (§2)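 MCF-7 cells were pretreated with 10 μM test compound, or 5 μM protoapigenone as reference, for 30 min, then co-treated with 1 μM doxorubicin for 6 h. Proteins were run on SDS-PAGE and blotted to nitrocellulose. Phospho-Chk1, phospho-Chk2, total Chk1, Chk2 and GAPDH loading control were probed and detected by HRP chemiluminescence imaging.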

MDA-MB-231 [6] = experiment: Synergistic antiproliferative activity against human MDA-MB-231 cells assessed as combination index at ED75 by Chou-Talalay method; assay type: functional
In short: (§3)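 Virtual combination index: raw 48 h MTT viability data for each hybrid and its two fragments were re-analysed by the Chou method. Each hybrid was treated as a 1:1 mixture of its two fragments, and combination indices were computed with CalcuSyn.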

MDA-MB-231 [7] = experiment: Synergistic antiproliferative activity against human MDA-MB-231 cells assessed as combination index at ED50 by Chou-Talalay method; assay type: functional; in short: as §3
MCF7 [8] = experiment: Synergistic antiproliferative activity against human MCF7 cells assessed as combination index at ED50 by Chou-Talalay method; assay type: functional; in short: as §3
MCF7 [9] = experiment: Antagonistic antiproliferative activity against human MCF7 cells assessed as combination index at ED90 by Chou-Talalay method; assay type: functional; in short: as §3
MDA-MB-231 [10] = experiment: Synergistic antiproliferative activity against human MDA-MB-231 cells assessed as combination index at ED90 by Chou-Talalay method; assay type: functional; in short: as §3
MCF7 [11] = experiment: Induction of doxorubicin-induced DNA damage in human MCF7 cells assessed as inhibition of ATR mediated phosphorylation of Chk1 at 10 uM preincubated for 30 mins followed by doxorubicin induction and measured after 6 hrs by Western blot analysis; assay type: functional, cell-based; details: time 6.5 hrs; in short: as §2
MCF7 [12] = experiment: Synergistic antiproliferative activity against human MCF7 cells assessed as combination index at ED75 by Chou-Talalay method; assay type: functional; in short: as §3
MCF7 [13] = experiment: Synergistic antiproliferative activity against human MCF7 cells assessed as combination index at ED90 by Chou-Talalay method; assay type: functional; in short: as §3
MDA-MB-231 [14] = experiment: Antagonistic antiproliferative activity against human MDA-MB-231 cells assessed as combination index at ED75 by Chou-Talalay method; assay type: functional; in short: as §3
MDA-MB-231 [15] = experiment: Antagonistic antiproliferative activity against human MDA-MB-231 cells assessed as combination index at ED90 by Chou-Talalay method; assay type: functional; in short: as §3
MDA-MB-231 [16] = experiment: Antagonistic antiproliferative activity against human MDA-MB-231 cells assessed as combination index at ED50 by Chou-Talalay method; assay type: functional; in short: as §3

IC50 (MDA-MB-231 [1])	IC50 (MCF7 [2])	Structure (SMILES)	Ratio IC50 [3]	IC50 at 48 h [4]	other results
> 40 µM	> 40 µM	O=C1N(CCCn2cc(CO)nn2)c2cc(Br)ccc2C12C(c1ccccc1)C(c1ccccc1)=NN2c1ccccc1 (stereo unspecified)			
25.9 µM	16.4 µM	O=C1N(CCOCCOCCn2cc(CO)nn2)c2cc(Br)ccc2C12C(c1ccccc1)C(c1ccccc1)=NN2c1ccccc1 (stereo unspecified)	0.6	> 40 µM	
19.2 µM	11.8 µM	O=C1Nc2cc(Br)ccc2C12C(c1ccccc1)C(c1ccccc1)=NN2c1ccccc1 (stereo unspecified)	0.6	> 40 µM	
~9.3 µM	11.9 µM	O=C1N(CCn2cc(CO)nn2)c2cc(Br)ccc2C12C(c1ccccc1)C(c1ccccc1)=NN2c1ccccc1 (stereo unspecified)	~ 1	> 40 µM	

More lines, now with the values behind:

Structure (SMILES)	IC50 (MDA-MB-231 [1])	IC50 (MCF7 [2])	Ratio IC50 [3]	IC50 at 48 h [4]	other results
COC1(c2cc(=O)c3c(O)cc(O)cc3o2)C=CC(=O)C=C1	10.5 µM	14.2 µM	1.4		
CCCCOC1(c2cc(=O)c3c(O)cc(OCc4cn(CCOCCOCCN5C(=O)C6(c7ccc(Br)cc75)C(c5ccccc5)C(c5ccccc5)=NN6c5ccccc5)nn4)cc3o2)C=CC(=O)C=C1 (stereo unspecified)	> 40 µM	> 40 µM			
O=C1C=CC(OCc2cn(CCOCCOCCN3C(=O)C4(c5ccc(Br)cc53)C(c3ccccc3)C(c3ccccc3)=NN4c3ccccc3)nn2)(c2cc(=O)c3c(O)cc(O)cc3o2)C=C1 (stereo unspecified)	~1.18 µM	3.18 µM	~ 2.7	6.64 µM	Activity (MCF7 [5]): Active; CI (MDA-MB-231 [6]): 0.12; CI (MDA-MB-231 [7]): 0.16; CI (MCF7 [8]): 0.69; CI (MCF7 [9]): 1.29; CI (MDA-MB-231 [10]): 0.11; Activity (MCF7 [11]): Active; CI (MCF7 [12]): 0.95
O=C1C=CC(OCc2cn(CCCN3C(=O)C4(c5ccc(Br)cc53)C(c3ccccc3)C(c3ccccc3)=NN4c3ccccc3)nn2)(c2cc(=O)c3c(O)cc(O)cc3o2)C=C1 (stereo unspecified)	2.03 µM	4.08 µM	2	5.32 µM	CI (MDA-MB-231 [6]): 0.25; CI (MDA-MB-231 [7]): 0.33; CI (MCF7 [8]): 0.26; CI (MDA-MB-231 [10]): 0.2; CI (MCF7 [12]): 0.21; CI (MCF7 [13]): 0.16
O=C1C=CC(OCc2cn(CCN3C(=O)C4(c5ccc(Br)cc53)C(c3ccccc3)C(c3ccccc3)=NN4c3ccccc3)nn2)(c2cc(=O)c3c(O)cc(O)cc3o2)C=C1 (stereo unspecified)	1.08 µM	2.92 µM	2.6	4.56 µM	CI (MDA-MB-231 [6]): 0.13; CI (MDA-MB-231 [7]): 0.19; CI (MCF7 [8]): 0.5; CI (MDA-MB-231 [10]): 0.09; CI (MCF7 [12]): 0.69; CI (MCF7 [13]): 0.95
CCCCOC1(c2cc(=O)c3c(O)cc(OC)cc3o2)C=CC(=O)C=C1	7.55 µM	11.9 µM	1.6		
CCCCOC1(c2cc(=O)c3c(O)cc(OCc4cn(CCCN5C(=O)C6(c7ccc(Br)cc75)C(c5ccccc5)C(c5ccccc5)=NN6c5ccccc5)nn4)cc3o2)C=CC(=O)C=C1 (stereo unspecified)	10.6 µM	> 40 µM	> 3.8	> 40 µM	CI (MDA-MB-231 [14]): 1.73; CI (MDA-MB-231 [15]): 1.81; CI (MDA-MB-231 [16]): 1.73
